# The source made the active and inactive calls. The calls are words filed in the database; no cut-off is given here.
# Columns and labels:
# [1] = target: Serine/threonine-protein kinase PINK1, mitochondrial (Homo sapiens) (UniProt Q9BXM7); experiment: Activation of FLAG tagged PINK1 (unknown origin) expressed in Flp-In TRex HEK293 cells co-expressed with wild-type Parkin assessed as Parkin Ser65 phosphorylation at 10 uM by immunoblotting analysis; type: cell-based; details: TDE = time-dependent effect
# Serine/threonine-protein kinase PINK1, mitochondrial (Homo sapiens), sequence (Q9BXM7 whole entry): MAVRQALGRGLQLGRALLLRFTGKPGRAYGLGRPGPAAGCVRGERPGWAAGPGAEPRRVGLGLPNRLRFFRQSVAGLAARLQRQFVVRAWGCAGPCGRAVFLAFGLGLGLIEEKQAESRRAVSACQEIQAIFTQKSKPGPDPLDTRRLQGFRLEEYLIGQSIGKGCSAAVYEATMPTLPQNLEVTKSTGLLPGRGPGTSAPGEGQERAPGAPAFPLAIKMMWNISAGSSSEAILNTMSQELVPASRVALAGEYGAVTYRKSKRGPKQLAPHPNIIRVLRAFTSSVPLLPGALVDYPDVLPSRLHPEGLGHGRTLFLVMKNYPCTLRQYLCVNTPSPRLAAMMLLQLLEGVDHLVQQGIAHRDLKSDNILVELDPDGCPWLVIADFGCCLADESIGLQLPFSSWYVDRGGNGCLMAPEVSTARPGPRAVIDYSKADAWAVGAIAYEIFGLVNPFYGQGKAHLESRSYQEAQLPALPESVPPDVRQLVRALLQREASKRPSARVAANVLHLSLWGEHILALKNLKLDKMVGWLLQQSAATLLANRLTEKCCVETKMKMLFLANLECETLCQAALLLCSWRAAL
# [2] = target: T1, Lysosomal protective protein (Homo sapiens, UniProt P10619); experiment: Drug metabolism in pH 7.4 trizma buffer assessed as cathepsin A (unknown origin)-mediated (S)-2-((((2R,3S,4R,5R)-5-(6-(furan-2-ylmethylamino)-9H-purin-9-yl)-3,4-dihydroxytetrahydrofuran-2-yl)methoxy)oxidophosphorylamino)propanoate formation at 5.0 mg measured after 2 to 12 hrs by 31P-NMR spectroscopic analysis; type: ADME
# T1 sequence (P10619 whole entry): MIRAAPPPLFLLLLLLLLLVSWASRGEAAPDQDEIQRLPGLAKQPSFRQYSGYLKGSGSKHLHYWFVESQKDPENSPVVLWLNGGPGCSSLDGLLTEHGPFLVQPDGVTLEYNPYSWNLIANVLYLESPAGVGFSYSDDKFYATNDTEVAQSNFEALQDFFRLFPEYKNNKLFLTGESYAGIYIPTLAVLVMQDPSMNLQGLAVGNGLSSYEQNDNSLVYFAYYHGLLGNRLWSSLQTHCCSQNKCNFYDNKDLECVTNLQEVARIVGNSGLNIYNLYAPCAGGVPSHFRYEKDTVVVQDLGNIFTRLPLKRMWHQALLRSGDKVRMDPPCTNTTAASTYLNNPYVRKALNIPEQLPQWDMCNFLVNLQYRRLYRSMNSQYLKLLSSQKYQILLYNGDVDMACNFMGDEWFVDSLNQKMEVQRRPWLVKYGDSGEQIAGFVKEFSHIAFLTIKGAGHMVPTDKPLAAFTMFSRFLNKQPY
# Serum [3] = experiment: Metabolic stability of compound in human serum at 5.0 mg measured at even intervals over 11 hrs by 31P-NMR spectroscopic analysis; type: ADME, cell-free
# How it was run: (§1)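 Serum stability: 5.0 mg in DMSO-d6 and D2O, thawed human or mouse serum added in the NMR tube. 31P NMR at 37 °C, spectra immediately, at 30 min, then at even intervals over 11 h. Controls were compound without serum, and serum without compound.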
# Serum [4] = experiment: Metabolic stability of the compound in mouse serum at 5.0 mg measured at even intervals over 11 hrs by 31P-NMR spectroscopic analysis; type: ADME, cell-free; how it was run: as §1
# [5] = Chemical stability of compound in pH 1 buffer at 5.0 mg measured at every 20 mins over 12 hrs by 31P-NMR spectroscopic analysis; type: physicochemical; details: pH 1, 12 h
# How it was run: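 Acid stability: 5 mg in methanol-d4 mixed with pH 1 buffer (equal parts 0.2 M HCl and 0.2 M KCl). 31P NMR at 37 °C, spectra every 20 min over 12 h; persistence of parent phosphorus peaks followed.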
# [6] = target: Serine/threonine-protein kinase PINK1, mitochondrial (Homo sapiens) (UniProt Q9BXM7); experiment: Activation of FLAG tagged PINK1 (unknown origin) expressed in Flp-In TRex HEK293 cells co-expressing wild-type Parkin assessed as Parkin Ser65 phosphorylation at 50 uM after 24 hrs in absence of CCCP by immunoblotting analysis; type: cell-based
# [7] = target: T1, Lysosomal protective protein; experiment: Stability in pH 7.4 trizma buffer assessed as cathepsin A (unknown origin)-mediated compound hydrolysis at 5.0 mg measured after 15 mins by 31P-NMR spectroscopic analysis; type: ADME; details: pH 7.4, 0.25 h
# [8] = target: T1, Lysosomal protective protein; experiment: Prodrug activation in pH 7.4 trizma buffer assessed as cathepsin A (unknown origin)-mediated kinetin riboside monophosphate metabolite formation at 5.0 mg measured after 48 hrs by 31P-NMR spectroscopic analysis; type: ADME; details: pH 7.4, 48 h
# [9] = target: T1, Lysosomal protective protein; experiment: (§2) Stability in pH 7.4 trizma buffer assessed as cathepsin A (unknown origin)-mediated compound hydrolysis by measuring parent compound remaining at 5.0 mg measured after 12 hrs by 31P-NMR spectroscopic analysis; type: ADME; details: pH 7.4, 12 h
# [10] = target: T1, Lysosomal protective protein; experiment: Drug level in pH 7.4 trizma buffer treated with phenyl(Isopropoxy-L-alaninyl) kinetin riboside phosphoramidate assessed as cathepsin A (unknown origin)-mediated metabolite formation at 5.0 mg measured after 2 to 12 hrs by 31P-NMR spectroscopic analysis; type: ADME
# [11] = target: T2, cathepsin A (lysosomal protective protein) (Homo sapiens, UniProt P10619); experiment: as §2; type: ADME; details: cathepsin A in trizma buffer, pH 7.4, read-out: Stability
# T2 sequence (P10619 whole entry): T1 sequence (P10619 whole entry)
# [12] = target: Serine/threonine-protein kinase PINK1, mitochondrial (Homo sapiens) (UniProt Q9BXM7); experiment: Activation of FLAG tagged PINK1 (unknown origin) expressed in Flp-In TRex HEK293 cells co-expressing wild-type Parkin assessed as Parkin Ser65 phosphorylation at 50 uM in absence of CCCP by immunoblotting analysis; type: cell-based; details: TDE = time-dependent effect
# [13] = target: Serine/threonine-protein kinase PINK1, mitochondrial (Homo sapiens) (UniProt Q9BXM7); experiment: Activation of FLAG tagged PINK1 (unknown origin) expressed in Flp-In TRex HEK293 cells co-expressed with Parkin S65A mutant assessed as Parkin phosphorylation at 50 uM in absence of CCCP by immunoblotting analysis; type: cell-based
structure (smiles),measurement,setting,value
N#CC(C#N)=NNc1cccc(Cl)c1,Activity,[1],Tde
CC(C)OC(=O)[C@H](C)NP(=O)(OC[C@H]1O[C@@H](n2cnc3c(NCc4ccco4)ncnc32)[C@H](O)[C@@H]1O)Oc1ccccc1 (stereo partly drawn),Drug metabolism,[2],Metabolite_Detected
same,Stability,Serum [3],Stable
same,Stability,Serum [4],Stable
same,Stability,[5],Stable
same,Activity,[6],Active
same,Stability,[7],Stable
same,Drug metabolism,[8],Metabolite_Detected
same,Stability,[9],Unstable
C[C@H](NP(=O)(O)OC[C@H]1O[C@@H](n2cnc3c(NCc4ccco4)ncnc32)[C@H](O)[C@@H]1O)C(=O)O,Drug metabolism,[10],Metabolite_Detected
C[C@H](NP(=O)(OC[C@H]1O[C@@H](n2cnc3c(NCc4ccco4)ncnc32)[C@H](O)[C@@H]1O)Oc1ccccc1)C(=O)OC(C)(C)C (stereo partly drawn),Activity,[6],inactive
same,remaining at 12 h,[11],50%
c1coc(CNc2ncnc3[nH]cnc23)c1,Activity,[6],inactive
C[C@H](NP(=O)(OC[C@H]1O[C@@H](n2cnc3c(NCc4ccco4)ncnc32)[C@H](O)[C@@H]1O)Oc1ccccc1)C(=O)OCc1ccccc1 (stereo partly drawn),Activity,[6],Active
same,Activity,[12],Tde
same,Activity,[13],inactive
OC[C@H]1O[C@@H](n2cnc3c(NCc4ccco4)ncnc32)[C@H](O)[C@@H]1O,Activity,[6],Active
COC(=O)[C@H](C)NP(=O)(OC[C@H]1O[C@@H](n2cnc3c(NCc4ccco4)ncnc32)[C@H](O)[C@@H]1O)Oc1ccccc1 (stereo partly drawn),Activity,[6],Active

# From ChEMBL document CHEMBL4049415, “Kinetin Riboside and Its ProTides Activate the Parkinson's Disease Associated PTEN-Induced Putative Kinase 1 (PINK1) Independent of Mitochondrial Depolarization” (J Med Chem, 2017)
